In ChEMBL document CHEMBL4732036, “Phenyl bioisosteres in medicinal chemistry: discovery of novel gamma-secretase modulators as a potential treatment for Alzheimer''s disease” (RSC Med Chem, 2021):
Converted amounts (≈) assume the structure as drawn.

Legend:
Gamma-secretase = experiment: Modulatory activity of gamma secretase in human H4 cells overexpressing human APP695 K595N/M596L mutant assessed as decrease in amyloidbeta42 levels at 24 hrs by Alphalisa method; type: cell-based
In short: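 H4 neuroglioma cells stably expressing APP695 Swedish mutant, in IMDM with 10% FCS and […] hygromycin B, at 37 °C, 5% CO2. Compounds added 3-4 h after plating and incubated 24 h, typically 4 µM down to 0.0013 µM in half-log steps (8 points), final Me2SO 0.4%. Secreted Aβ in supernatant quantified by AlphaLisa (3 h antibody mix, then donor beads 30 min, RT). IC50 by nonlinear regression.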

[1] = Distribution coefficient between 1-octanol and phosphate buffer, logD of the compound after 24 hrs by shake flask assay; type: physicochemical; conditions: 1-octanol/phosphate buffer
In short: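 CAMDIS high-throughput shake-flask method. PVDF membranes impregnated with 1-octanol are dipped in 25 mM phosphate buffer, pH 7.4, containing the compound, then shaken 24 h at 23 °C. Remaining aqueous concentration measured by LC/MS. logD calculated from the aqueous concentration with and without octanol impregnation, and the phase ratio.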

[2] = Solubility of compound in PBS buffer at pH 6.5 incubated for over night by HPLC-UV based LYSA assay; type: physicochemical
In short: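 Duplicate samples from 10 mM DMSO stocks. DMSO evaporated, residue dissolved in 0.05 M phosphate buffer, pH 6.5, stirred 1 h, shaken 2 h, left overnight, then filtered. Filtrate and its 1/10 dilution measured by direct UV or HPLC-UV against a four-point calibration curve.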

Structure (SMILES) | IC50 (Gamma-secretase) [nM] | logD at 24 h [1] | solubility at 12 h [2] [µg/mL]
Cc1nnc(C23CCC(Nc4nc(Oc5cccc(Cl)c5)n(C(C)C)n4)(CC2)CC3)o1 | 118 | 4.1 | 15 (≈ 33.9 µM)
Cc1nnc(C23CC(Nc4nc5n(n4)CCCN5c4cccc(Cl)c4)(C2)C3)o1 | 777 | 2.4 | 167 (≈ 420 µM)
Cc1nnc(-c2ccc(Nc3nc(Oc4cccc(Cl)c4)n(C(C)C)n3)cc2)o1 | 510 | > 4 | < 0.1
Cc1nnc(N2CC3CCC(C2)C3Nc2nc3n(n2)CCCN3c2ccc(OC(F)(F)F)cc2)o1 (centres undefined) | 46 | 3.5 | 106 (≈ 216 µM)
Cc1nnc(C23CCC(Nc4nc5n(n4)CCCN5c4ccc(OC(F)(F)F)cc4)(CC2)CC3)o1 | 21 | 3.7 | 0.4 (≈ 0.817 µM)
Cc1nnc(C23CC(Nc4nc5n(n4)CCCN5c4ccc(OC(F)(F)F)cc4)(C2)C3)o1 | 587 | 2.8 | 3.2 (≈ 7.15 µM)
Cc1cc(C23CC(Nc4nc5n(n4)CCCC[C@H]5c4ccc(F)c(F)c4F)(C2)C3)ncn1 | 11 | 3.8 | 1 (≈ 2.27 µM)
Cc1nnc(N2CC3CCC(C2)C3Nc2nc(Oc3cccc(Cl)c3)n(C(C)C)n2)o1 (centres undefined) | 42 | 3.6 | 104 (≈ 234 µM)
Cc1nnc(-c2ccc(Nc3nc4n(n3)CCCN4c3cccc(Cl)c3)cc2)o1 | 95 | 3.2 | < 0.1
Cc1nnc(-c2ccc(Nc3nc4n(n3)CCCN4c3ccc(OC(F)(F)F)cc3)cc2)o1 | 227 | > 4 | < 0.1

More lines, now with the values ahead:

IC50 (Gamma-secretase) [nM] | logD at 24 h [1] | solubility at 12 h [2] [µg/mL] | Structure (SMILES)
146 | > 4 | < 0.1 | Cc1nnc(C23CCC(Nc4nc(Cc5ccc(Cl)cc5)cc(C(C)(C)O)n4)(CC2)CC3)o1
520 | 4 | 11 (≈ 25.8 µM) | Cc1nnc(C23CC(Nc4nc(Cc5ccc(Cl)cc5)cc(C(C)(C)O)n4)(C2)C3)o1
214 | 4.1 | 88 (≈ 220 µM) | Cc1nnc(C23CC(Nc4nc(Oc5cccc(Cl)c5)n(C(C)C)n4)(C2)C3)o1
34 | 2.7 | 233 (≈ 528 µM) | Cc1nnc(N2CC3CCC(C2)C3Nc2nc3n(n2)CCCN3c2cccc(Cl)c2)o1 (centres undefined)
114 | 3.1 | 132 (≈ 300 µM) | Cc1nnc(C23CCC(Nc4nc5n(n4)CCCN5c4cccc(Cl)c4)(CC2)CC3)o1
17 | 3.4 | 7 (≈ 14.5 µM) | Cc1cc(N2CC3CCC(C2)C3Nc2nc3n(n2)CCCC[C@H]3c2ccc(F)c(F)c2F)ncn1 (some centres undefined)
478 | > 4 | < 0.1 | Cc1nnc(-c2ccc(Nc3nc(Cc4ccc(Cl)cc4)cc(C(C)(C)O)n3)cc2)o1
38 | 4 | 18 (≈ 38.4 µM) | Cc1nnc(N2CC3CCC(C2)C3Nc2nc(Cc3ccc(Cl)cc3)cc(C(C)(C)O)n2)o1 (centres undefined)
